Assay results collected from several papers.
Compare with care: the assays were run in different laboratories.

CC[C@H](C)[C@@H]1NC(=O)[C@@](C)(NC(=O)[C@H](CCCNC(=N)N)NC(=O)[C@H](CC(C)C)NC(=O)[C@@H](NC(=O)[C@H](CCC(N)=O)NC(=O)[C@H](CC(C)C)NC(C)=O)[C@@H](C)O)CCCC=CCCC[C@@](C)(C(=O)N[C@@H](CC(C)C)C(=O)N[C@@H](Cc2ccc3ccccc3c2)C(N)=O)NC(=O)[C@H](CCCNC(=N)N)NC(=O)[C@H](CCC(N)=O)NC1=O — AUC(0-inf) (male BALB/c mouse, plasma; intraperitoneal, 5 mg/kg): 102000 ng·h/mL
Cc1cc(Nc2ccc(S(F)(F)(F)(F)F)cc2)n2ccnc2n1 — AUC(0-inf) (male Swiss mouse, plasma; oral, 100 mg/kg, single dose): 154 µM·h
COc1ccc2c(=O)cc(-c3ccccc3)oc2c1O — AUC(0-inf) (male CD-1 mouse, plasma; oral, 50 mg/kg): 1.67 ng·h/mL
Cc1noc(C)c1-c1ccc2nc(-c3cnn(CCO)c3)nc(N3CCOCC3c3ccccc3)c2c1 (stereo not drawn) — AUC(0-inf) (CD-1 mouse, plasma; intravenous, 2 mg/kg): 1760 ng·h/mL
CN1CCN(C(=O)CN[C@@H]2C[C@H]2c2ccc(OCc3ccccc3)cc2)CC1 — AUC(0-inf) (mouse, plasma; intraperitoneal, 10 mg/kg): 1720 ng·h/mL
CNC(=O)c1cc(OC)cc2c(N3CCc4c(cc(Cn5ccnc5)cc4-c4cn(C)nc4C(F)(F)F)C3=O)ccnc12 — AUC(0-inf) (male CD-1 mouse, plasma; oral, 50 mg/kg): 145000 ng·h/mL
Cc1ccc(NC(=O)c2ccc(CN3CCN(C)CC3)cc2)cc1Nc1nccc(-c2cncc(-c3oncc3C)c2)n1 — AUC(0-inf) (male C57BL/6 mouse, plasma; oral, 100 mg/kg/day): 38000 ng·h/mL
COc1cc(OC)c2nccc(N3CCc4c(cc(Cn5ccnc5)cc4-c4cn(C)nc4C(F)(F)F)C3=O)c2c1 — AUC(0-inf) (male CD-1 mouse, plasma; intravenous, 3 mg/kg): 805 ng·h/mL
CC(C)(Nc1nc(-c2ccccn2)nc2ccccc12)c1ccccn1 — AUC(0-inf) (female BALB/c mouse, plasma; intravenous, 1 mg/kg): 1460 ng·h/mL
CCc1cc(OC)c2nccc(N3CCc4c(cc(Cn5ccnc5)cc4-c4cn(C)nc4C(F)(F)F)C3=O)c2c1 — AUC(0-inf) (male CD-1 mouse, plasma; oral, 150 mg/kg): 225000 ng·h/mL
CC(C)(C)c1ccc(O)c(CN(Cc2cc(C(C)(C)C)ccc2O)C2CCC(NC(N)=O)CC2)c1 (stereo not drawn) — AUC(0-inf) (male C57BL/6 mouse, plasma; intraperitoneal, 10 mg/kg, single dose): 10800 ng·h/mL
CNCCN(C)c1cc(C#N)cc(CCc2cc(C)cc(N)n2)c1 — AUC(0-inf) (male BALB/c mouse, plasma; intravenous, 2 mg/kg): 181 ng·h/mL
CN1C(=O)c2ccccc2[S@+]([O-])c2ccc(C(=O)NCCc3cccs3)cc21 — AUC(0-inf) (male C57BL/6 mouse, brain; intraperitoneal, 30 mg/kg, single dose): 1430 ng·h/mL
Cc1nc(-c2cnc(NC(C)C)n(C)c2=O)ccc1Oc1ccnc(-c2cnn(C)c2)c1 — AUC(0-inf) (female mouse, plasma; oral, 15 mg/kg, single dose): 127000 ng·h/mL
Cc1ccc2cncc(N3CCc4c(cc(Cn5ccnc5)cc4-c4cn(C)nc4C(F)(F)F)C3=O)c2c1 — AUC(0-inf) (male CD-1 mouse, plasma; intravenous, 3 mg/kg): 3870 ng·h/mL
COc1nc(-c2cc(C)c(N[C@@H](C)c3c(F)cc(F)cc3F)nn2)ccc1-n1cnc(C)c1 — AUC(0-inf) (male CD-1 mouse, plasma; intravenous, 1 mg/kg, single dose): 2500 ng·h/mL
CCc1cc(C(=O)NC)c2nccc(N3CCc4c(cc(Cn5ccnc5)cc4-c4cn(C)nc4C(F)(F)F)C3=O)c2c1 — AUC(0-inf) (male CD-1 mouse, plasma; oral, 50 mg/kg): 122000 ng·h/mL
COc1cc2c(Nc3ccc(Cl)c(Cl)c3F)ncnc2cc1OC[C@@H]1C[C@@H]2CN(C)C[C@@H]2C1 — AUC(0-inf) (FVB mouse, plasma; oral, 70 mg/kg, single dose): 83000 ng·h/mL
Cc1cc(NC(=O)c2cccc3cc(-c4cccc5[nH]nc(N)c45)ccc23)ccc1F — AUC(0-inf) (male CD-1 mouse, plasma; oral, 10 mg/kg): 4940 ng·h/mL
COc1ccc2nccc(N3CCc4c(cc(Cn5ccnc5)cc4-c4cn(C)nc4C(F)(F)F)C3=O)c2c1 — AUC(0-inf) (male CD-1 mouse, plasma; oral, 50 mg/kg): 33800 ng·h/mL
COc1nc(-c2cc(C)c(N[C@@H](C)c3cc(F)cc(F)c3)nn2)ccc1-n1cnc(C)c1 — AUC(0-inf) (male CD-1 mouse, plasma; intravenous, 1 mg/kg, single dose): 2070 ng·h/mL
